In ChEMBL document CHEMBL4382274, “NQO1-Selective Activated Prodrug of Triptolide: Synthesis and Antihepatocellular Carcinoma Activity Evaluation” (ACS Med Chem Lett, 2018):
Active and inactive are the calls of the source. The rule behind the calls is not given here.

Experiments:
[1] = target: T1, General transcription and DNA repair factor IIH helicase/translocase subunit XPB (Homo sapiens, UniProt P19447); test: Inhibition of […] ATPase activity in human HeLa cell nuclear extracts; format: cell-based
T1 sequence (P19447 whole entry): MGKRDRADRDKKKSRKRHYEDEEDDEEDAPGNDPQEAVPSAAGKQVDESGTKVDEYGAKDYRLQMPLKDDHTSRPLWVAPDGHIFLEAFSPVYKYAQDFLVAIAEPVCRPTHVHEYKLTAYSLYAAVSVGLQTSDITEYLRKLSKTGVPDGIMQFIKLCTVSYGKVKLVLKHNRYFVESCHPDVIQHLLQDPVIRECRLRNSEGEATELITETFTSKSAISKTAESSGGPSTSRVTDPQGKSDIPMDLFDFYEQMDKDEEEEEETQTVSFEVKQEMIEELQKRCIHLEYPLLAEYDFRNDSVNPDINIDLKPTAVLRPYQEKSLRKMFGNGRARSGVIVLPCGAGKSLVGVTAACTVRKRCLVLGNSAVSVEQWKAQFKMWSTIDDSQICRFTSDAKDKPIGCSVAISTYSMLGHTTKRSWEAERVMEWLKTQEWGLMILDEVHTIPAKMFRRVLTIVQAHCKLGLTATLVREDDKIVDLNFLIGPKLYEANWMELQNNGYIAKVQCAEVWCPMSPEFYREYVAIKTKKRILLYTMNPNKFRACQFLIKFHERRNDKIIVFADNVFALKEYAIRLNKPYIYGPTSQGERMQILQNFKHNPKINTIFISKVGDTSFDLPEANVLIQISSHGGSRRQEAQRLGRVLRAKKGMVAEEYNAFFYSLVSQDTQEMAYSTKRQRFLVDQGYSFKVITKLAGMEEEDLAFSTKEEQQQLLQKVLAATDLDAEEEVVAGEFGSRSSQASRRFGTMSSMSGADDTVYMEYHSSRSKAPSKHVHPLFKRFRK

HepG2 [2] = test: Cytotoxicity against human HepG2 cells after 48 hrs by XTT assay; format: functional, cell-based; settings: HepG2, 48 h
Hepatocyte = test: Cytotoxicity against primary hepatocytes (unknown origin) after 48 hrs by XTT assay; format: cell-based
[3] = Toxicity in Balb/c nude mouse at 0.2 mg/kg, ip; format: organism-based; settings: in vivo
HepG2 [4] = test: Antitumor activity against human HepG2 cells xenografted in Balb/c nude mouse assessed as reduction in tumor growth at 0.2 mg/kg, ip administered once daily for 15 days; format: functional, organism-based
Outline: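 HepG2 cells were inoculated into nude mice, and daily ip dosing began one week later and ran for two weeks. Tumour volume was followed over the treatment, and tumours were weighed and imaged at the end. n = 8 mice/group; Student's t test was used against the control.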

[5] = Toxicity in Balb/c nude mouse xenografted with human HepG2 cells assessed as change in body weight at 0.2 mg/kg, ip administered once daily for 15 days measured during compound dosing; format: organism-based; settings: in vivo, 360 h
Outline: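 Xenografted nude mice (8/group) received ip doses once daily for two weeks, starting one week after HepG2 inoculation. Body weight was recorded throughout the treatment period.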

[6] = Hepatotoxicity in Balb/c nude mouse xenografted with human HepG2 cells assessed as effect on serum ALT levels at 0.2 mg/kg, ip administered once daily for 15 days; format: toxicity, organism-based; settings: in vivo, 360 h
Outline: (§1)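 HepG2-xenografted nude mice were dosed every day for 15 days. Serum ALT, AST, creatinine and blood urea nitrogen were measured and compared with the control.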

[7] = Hepatotoxicity in Balb/c nude mouse xenografted with human HepG2 cells assessed as effect on serum AST levels at 0.2 mg/kg, ip administered once daily for 15 days; format: toxicity, organism-based; settings: in vivo, 360 h; outline: as §1
[8] = Hepatotoxicity in Balb/c nude mouse xenografted with human HepG2 cells assessed as pathological abnormalities at 0.2 mg/kg, ip administered once daily for 15 days by hematoxylin and eosin staining based microscopic analysis; format: toxicity, organism-based; settings: in vivo, 360 h
[9] = Renal toxicity in Balb/c nude mouse xenografted with human HepG2 cells assessed as increase in serum creatinine levels at 0.2 mg/kg, ip administered once daily for 15 days; format: organism-based; settings: in vivo, 360 h; outline: as §1
[10] = Renal toxicity in Balb/c nude mouse xenografted with human HepG2 cells assessed as increase in serum BUN levels at 0.2 mg/kg, ip administered once daily for 15 days; format: organism-based; settings: in vivo, 360 h; outline: as §1
[11] = Renal toxicity in Balb/c nude mouse xenografted with human HepG2 cells assessed as glomerular capillary loop lesions at 0.2 mg/kg, ip administered once daily for 15 days by hematoxylin and eosin staining based microscopic analysis; format: organism-based; settings: in vivo, 360 h
Outline: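 After 15 days of daily dosing, kidneys from xenografted nude mice were sectioned, H&E stained and examined at ×200 for glomerular capillary loop lesions, alongside control sections.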

[12] = Therapeutic index, ratio of IC50 for primary hepatocytes (unknown origin) to IC50 for human HepG2 cells; format: toxicity; settings: primary hepatocytes (unknown origin) versus HepG2 cells, read-out: Ratio IC50
HepG2 [13] = test: Cytotoxicity against human HepG2 cells after 48 hrs in presence of NQO1 inhibitor dicoumarol by XTT assay; format: functional, cell-based
[14] = target: NQO1 (NAD(P)H dehydrogenase [quinone] 1) (Homo sapiens, UniProt P15559); test: Half life in human HepG2 cell lysates assessed as NQO1-mediated compound degradation at 10 uM in presence of NADPH by HPLC analysis; format: ADME, subcellular, Lysate
[15] = target: T2, NAD(P)H dehydrogenase [quinone] 1 (Homo sapiens, UniProt P15559); test: Prodrug activation in human HepG2 cell lysates assessed as NQO1-mediated CX-21 formation at 10 uM up to 60 mins in presence of NADPH by HPLC analysis; format: subcellular, Lysate; settings: hepg2, 1 h
[16] = target: T2, NAD(P)H dehydrogenase [quinone] 1; test: Prodrug activation in human HepG2 cell lysates assessed as NQO1-mediated triptolide formation at 10 uM up to 60 mins in presence of NADPH by HPLC analysis; format: subcellular, Lysate; settings: hepg2, 1 h
[17] = target: T2, NAD(P)H dehydrogenase [quinone] 1; test: Prodrug activation in human HepG2 cell lysates assessed as NQO1-mediated CX-21 formation at 10 uM after 60 mins in presence of NADPH and NQO1 inhibitor dicoumarol by HPLC analysis; format: subcellular, Lysate; settings: hepg2, 1 h
[18] = target: T2, NAD(P)H dehydrogenase [quinone] 1; test: Prodrug activation in human HepG2 cell lysates assessed as NQO1-mediated triptolide formation at 10 uM after 60 mins in presence of NADPH and NQO1 inhibitor dicoumarol by HPLC analysis; format: subcellular, Lysate; settings: hepg2, 1 h
Keratinocyte = test: Cytotoxicity against human keratinocytes after 48 hrs by XTT assay; format: cell-based
[19] = Cytotoxicity against human skin fibroblasts after 48 hrs by XTT assay
HeLa = test: Cytotoxicity against human HeLa cells after 48 hrs by XTT assay; format: functional, cell-based
A549 = test: Cytotoxicity against human A549 cells after 48 hrs by XTT assay; format: functional, cell-based; settings: A549, 48 h
carboxyl ester hydrolase = test: Half life in human plasma assessed as carboxyl ester hydrolase-mediated compound degradation at 10 uM by UV-HPLC analysis; format: ADME, cell-free
Outline: (§2)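 Compound was incubated for 1 h in vitro in human plasma or human liver microsomes, and half-life was determined from its disappearance.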

CYP450 = CYP450 (Homo sapiens, UniProt P04798+P05177+P05181+P08684+P10632+P10635+P11509+P11712+P13584+P20813+P20815+P20853+P24462+P24903+P33260+P33261+P51589+P78329+P98187+Q02928+Q08477+Q16678+Q16696+Q5TCH4+Q6VVX0+Q7Z449+Q8TAV3+Q96SQ9+Q9HB55); test: Half life in human liver microsomes assessed as CYP450-mediated compound degradation at 10 uM by UV-HPLC analysis; format: ADME; outline: as §2
[20] = Tmax in KM mouse at 1 mg/kg, ip administered as single dose; format: ADME, organism-based; settings: in vivo
Outline: (§3)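 Mice received a single ip dose at 1.0 mg/kg. Levels were measured in plasma, liver and kidney with a validated analytical method, and plasma was sampled over time to 2 h and beyond. Derived values were absorption, distribution and terminal half-lives, tmax, Cmax and AUC tissue/plasma ratios.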

[21] = Cmax in KM mouse at 1 mg/kg, ip administered as single dose; format: ADME, organism-based; parameters: dose 1 mg/kg, route intraperitoneal; settings: in vivo; outline: as §3
[22] = Distribution half life in KM mouse at 1 mg/kg, ip administered as single dose; format: ADME, organism-based; settings: in vivo, read-out: alphat1/2; outline: as §3
[23] = Ratio of AUC in KM mouse liver to plasma at 1 mg/kg, ip administered as single dose; format: ADME, organism-based; settings: other tissue; outline: as §3
[24] = Ratio of AUC in KM mouse kidney to plasma at 1 mg/kg, ip administered as single dose; format: ADME, organism-based; settings: other tissue; outline: as §3
[25] = Time at which plasma concentration stays above in vitro IC50 for antiproliferative activity against human HepG2 cells in KM mouse at 1 mg/kg, ip administered as single dose; format: organism-based; settings: in vivo; outline: as §3
[26] = Plasma concentration in KM mouse at 1 mg/kg, ip administered as single dose at 2 hrs post dose; format: ADME, organism-based; outline: as §3
[27] = Plasma concentration in KM mouse at 1 mg/kg, ip administered as single dose after 2 hrs; format: ADME, organism-based; settings: in vivo, BLD = below limit of detection; outline: as §3
[28] = Terminal half life in KM mouse at 1 mg/kg, ip administered as single dose; format: ADME, organism-based; settings: in vivo, read-out: beta t1/2; outline: as §3
[29] = Toxicity in Balb/c nude mouse at 1 mg/kg, ip; format: organism-based; settings: in vivo
Outline: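 In a preliminary experiment, nude mice were given a single ip dose of 1.0 mg/kg and observed for toxic symptoms.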

HepG2 [30] = test: Antitumor activity against human HepG2 cells xenografted in Balb/c nude mouse assessed as reduction in tumor growth at 0.3 to 1 mg/kg, ip administered once daily for 15 days; format: functional, organism-based
Outline: (§4)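 HepG2 xenograft in nude mice. Dosing began one week after cell inoculation, ip once daily for two weeks. Tumor volume was followed during treatment, tumor weight taken at the end, and body weight monitored throughout. n = 8 mice/group; Student's t test against control.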

[31] = Toxicity in Balb/c nude mouse xenografted with human HepG2 cells assessed as change in body weight at 0.3 to 1 mg/kg, ip administered once daily for 15 days measured during compound dosing; format: organism-based; settings: in vivo, 360 h; outline: as §4
[32] = Hepatotoxicity in Balb/c nude mouse xenografted with human HepG2 cells assessed as effect on serum ALT levels at 0.3 to 1 mg/kg, ip administered once daily for 15 days; format: toxicity, organism-based; settings: in vivo, 360 h
Outline: (§5)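 Nude mice were dosed ip every day for 15 days at 0.2 mg/kg (reference), 0.3 mg/kg or 1.0 mg/kg. Serum ALT, AST, creatinine and BUN were measured. Kidney sections were H&E stained and examined at X200. Comparisons were made against control.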

[33] = Hepatotoxicity in Balb/c nude mouse xenografted with human HepG2 cells assessed as effect on serum AST levels at 0.3 to 1 mg/kg, ip administered once daily for 15 days; format: toxicity, organism-based; settings: in vivo, 360 h; outline: as §5
[34] = Hepatotoxicity in Balb/c nude mouse xenografted with human HepG2 cells assessed as pathological abnormalities at 0.3 to 1 mg/kg, ip administered once daily for 15 days by hematoxylin and eosin staining based microscopic analysis; format: toxicity, organism-based; settings: in vivo, 360 h
HepG2 [35] = test: Cytotoxicity against human HepG2 cells up to 20 uM after 48 hrs by XTT assay; format: functional, cell-based

T2 sequence (P15559 whole entry): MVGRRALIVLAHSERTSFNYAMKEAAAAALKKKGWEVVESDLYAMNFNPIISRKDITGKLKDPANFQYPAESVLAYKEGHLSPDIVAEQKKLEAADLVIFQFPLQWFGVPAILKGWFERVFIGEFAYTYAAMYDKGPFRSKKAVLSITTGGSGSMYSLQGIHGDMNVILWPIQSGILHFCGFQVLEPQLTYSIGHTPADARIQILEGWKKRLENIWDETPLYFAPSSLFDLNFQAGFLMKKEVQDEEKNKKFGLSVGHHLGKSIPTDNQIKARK
Chain of NQO1 (NAD(P)H dehydrogenase [quinone] 1) (P15559 whole entry): as above

In the case of `CC(C)[C@]12O[C@H]1[C@@H]1O[C@]13[C@]1(O[C@H]1C[C@H]1C4=C(CC[C@@]13C)C(=O)OC4)[C@@H]2O` [TRIPTOLIDE], the “inhibition (INH)” value [1] is reported as “Active”, the IC50 (HepG2 [2]) is reported as 43.3 nM and the IC50 (Hepatocyte) is reported as 37.7 nM. The Activity [3] was “Non-Toxic”, the Activity (HepG2 [4]) was “Active” and the Activity [5] was “Non-Toxic”. For the same compound, the Activity [6] was “Non-Toxic”, the Activity [7] was “Non-Toxic” and the Activity [8] was “Non-Toxic”. For the same compound, the Activity [9] was “Toxic”, the Activity [10] was “Toxic” and the Activity [11] was “Toxic”.
With `CC1=C(C)C(=O)C(C(C)(C)CC(=O)O[C@@H]2[C@@]3(C(C)C)O[C@H]3[C@@H]3O[C@]34[C@]23O[C@H]3C[C@H]2C3=C(CC[C@@]24C)C(=O)OC3)=C(C)C1=O` the “inhibition (INH)” value [1] was “Not Active”, the IC50 (HepG2 [2]) was 54.3 nM and the IC50 (Hepatocyte) was 540 nM. For the same compound, the selectivity ratio [12] was 9.89, the Activity (HepG2 [13]) was “inactive” and the half-life at 10 µM [14] was 7.27 min. For the same compound, the Drug metabolism [15] was “Metabolite_Detected”, the Drug metabolism [16] was “Metabolite_Detected” and the Drug metabolism [17] was “Metabolite_Notdetected”. The Drug metabolism [18] was “Metabolite_Notdetected”, the IC50 (Keratinocyte) was > 1000 nM and the IC50 [19] was > 1000 nM. For the same compound, the IC50 (HeLa) was 38.2 nM, the IC50 (A549) was 59.4 nM and the half-life at 10 µM (carboxyl ester hydrolase) was > 60 min. For the same compound, the half-life at 10 µM (CYP450) was > 60 min, the Tmax [20] was 3 min and the Cmax [21] was 243 ng/mL. The half-life [22] was 15.1 min, the Ratio [23] was < 5% and the Ratio [24] was < 5%. For the same compound, the Time [25] was 40 min, the concentration at 2 h [26] was 1.38 ng/mL and the Cp [27] was “Bld”. For the same compound, the half-life [28] was 154 min, the Activity [29] was “Non-Toxic” and the Activity (HepG2 [30]) was “Active”. For the same compound, the Activity [31] was “Non-Toxic”, the Activity [32] was “Non-Toxic” and the Activity [33] was “Non-Toxic”. The Activity [34] was “Non-Toxic”.
With `O=c1oc2ccccc2c(O)c1Cc1c(O)c2ccccc2oc1=O` the Activity (HepG2 [35]) was “inactive”.
